Results taken from ChEMBL document CHEMBL3400080, “Design, synthesis, optimization and antiviral activity of a class of hybrid dengue virus E protein inhibitors” (Bioorg Med Chem Lett, 2015).

Tests used:
Yellow fever virus = assay: Antiviral activity against Yellow fever virus; type: functional, organism-based
dengue virus type 2 [1] = assay: Antiviral activity against DENV serotype 2 strain New Guinea C infected in african green monkey Vero cells assessed as reduction in production and release of infectious progeny virions after 2 hrs by virus yield-reduction assay; type: functional, organism-based
Summary of the method: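 Dose-response validation in virus-infected, compound-treated cells. Read-out was the amount of dengue viral RNA produced, quantified as a virus yield reduction. EC50 was derived from this.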

[2] = Selectivity index, CC50 for african green monkey Vero B cells to EC50 for DENV serotype 2 strain New Guinea C by CPE-reduction assay
[3] = Cytotoxicity against DENV serotype 2 strain New Guinea C infected african green monkey Vero B cells by virus yield-reduction assay; type: cell-based; conditions: chlorocebus sabaeus
[4] = Cytotoxicity against DENV serotype 2 strain New Guinea C infected african green monkey Vero B cells by CPE-reduction assay; type: cell-based; conditions: chlorocebus sabaeus
dengue virus type 2 [5] = assay: Antiviral activity against DENV serotype 2 strain New Guinea C infected in african green monkey Vero-B cells assessed as inhibition of virus-induced cytopathic effect after 2 hrs by CPE-reduction assay; type: functional, organism-based
Summary of the method: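 Virus and compound mixed and pre-incubated together for 2 h at 37 °C before being added to cells. Co-addition without pre-incubation was also tested. Read-out was inhibition of virus-induced cytopathic effect (cell death). EC50 was taken from the dose-response.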

[6] = Selectivity index, CC50 for african green monkey Vero B cells to EC50 for DENV serotype 2 strain New Guinea C by virus yield-reduction assay; type: toxicity, cell-based; conditions: read-out: Selectivity Index
Summary of the method: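 Selectivity index is CC50 divided by EC50. The EC50 comes from a dose-response measurement of the dengue virus RNA produced by virus-infected cells treated with compound (virus yield reduction).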

dengue virus type 2 [7] = assay: Antiviral activity against DENV serotype 2 strain New Guinea C infected in BHK-21 cells assessed as inhibition of plaque formation after 2 hrs by plaque-reduction assay; type: functional, organism-based
Summary of the method: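 Dose-response effect on production of infectious dengue virus serotype 2 progeny, read as plaque formation. EC50 was derived from the plaque counts.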

Compound: Nc1ccccc1SCc1csc(-c2ccc(Cl)cc2)n1
- IC50 (Yellow fever virus): 31 µM

Compound: C(=N\Nc1nc(-c2ccc(-c3ccccc3)cc2)cs1)/c1ccccc1
- EC50 (dengue virus type 2 [1]): 128 µM
- Selectivity Index [2]: >4
- CC50 [3]: > 141 µM
- CC50 [4]: > 141 µM
- EC50 (dengue virus type 2 [5]): 35.2 µM
- selectivity ratio [6]: > 1

Compound: C/C(=N\Nc1nc(-c2ccc(-c3ccccc3)cc2)cs1)c1ccc([N+](=O)[O-])cc1
- EC50 (dengue virus type 2 [1]): 12.2 µM
- Selectivity Index [2]: 2
- CC50 [3]: 70.8 µM
- CC50 [4]: 82 µM
- EC50 (dengue virus type 2 [5]): 41 µM
- selectivity ratio [6]: 6

Compound: NC(=O)c1ncn([C@@H]2O[C@H](CO)[C@@H](O)[C@H]2O)n1 [RIBAVIRIN]
- EC50 (dengue virus type 2 [1]): 47.9 µM
- CC50 [3]: > 410 µM
- selectivity ratio [6]: > 9

Compound: COc1ccc(C2=NN(c3nc(-c4ccc(-c5ccccc5)cc4)cs3)C(c3ccc(O)cc3)C2)cc1 (stereo unspecified)
- EC50 (dengue virus type 2 [1]): 18.6 µM
- Selectivity Index [2]: >4
- CC50 [3]: 99.3 µM
- CC50 [4]: > 99 µM
- EC50 (dengue virus type 2 [5]): 24.8 µM
- selectivity ratio [6]: 5

Compound: Oc1ccc(/C=N/Nc2nc(-c3ccc(-c4ccccc4)cc3)cs2)cc1
- EC50 (dengue virus type 2 [1]): 5.29 µM
- Selectivity Index [2]: >8
- CC50 [3]: > 135 µM
- CC50 [4]: > 135 µM
- EC50 (dengue virus type 2 [5]): 16.8 µM
- selectivity ratio [6]: > 25

Compound: Cc1nc(-n2nc(-c3ccccc3)cc2-c2ccccc2)sc1C(=O)/C=C/c1ccc(Cl)c(Cl)c1
- IC50 (Yellow fever virus): 51 µM

Compound: COc1ccc(C2=NN(c3nc(-c4ccc(Cl)cc4)cs3)C(c3ccc(O)c(OC)c3)C2)cc1 (stereo unspecified)
- EC50 (dengue virus type 2 [1]): 7 µM
- Selectivity Index [2]: 3
- CC50 [3]: 54.6 µM
- CC50 [4]: 2.4 µM
- EC50 (dengue virus type 2 [5]): 0.79 µM
- selectivity ratio [6]: 8

Compound: COc1ccc(C2=NN(c3nc(-c4ccc(-c5ccccc5)cc4)cs3)C(c3ccc(O)c(OC)c3)C2)cc1 (stereo unspecified)
- EC50 (dengue virus type 2 [1]): 3.79 µM
- Selectivity Index [2]: 2
- CC50 [3]: 25.6 µM
- CC50 [4]: 16.8 µM
- EC50 (dengue virus type 2 [5]): 8.4 µM
- selectivity ratio [6]: 7

Compound: COc1ccc(/C(C)=N/Nc2nc(-c3ccc(-c4ccccc4)cc3)cs2)cc1
- EC50 (dengue virus type 2 [1]): 17.7 µM
- Selectivity Index [2]: 2
- CC50 [3]: 117 µM
- CC50 [4]: 200 µM
- EC50 (dengue virus type 2 [5]): 100 µM
- selectivity ratio [6]: 7

Compound: Oc1ccc(C2=NN(c3nc(-c4ccc(-c5ccccc5)cc4)cs3)C(c3ccccc3)C2)cc1 (stereo unspecified)
- EC50 (dengue virus type 2 [1]): 8.44 µM
- Selectivity Index [2]: 6
- CC50 [3]: 86.8 µM
- CC50 [4]: 79.2 µM
- EC50 (dengue virus type 2 [5]): 13.2 µM
- selectivity ratio [6]: 10

Compound: C/C(=N\Nc1nc(-c2ccc(Cl)cc2)cs1)c1ccc(O)cc1
- EC50 (dengue virus type 2 [1]): 1.32 µM
- Selectivity Index [2]: 25
- CC50 [3]: 125 µM
- inhibition (dengue virus type 2 [7]): Dose-dependent effect
- EC50 (dengue virus type 2 [7]; BHK-21, 2 h): 1.39 µM
- CC50 [4]: 145 µM
- EC50 (dengue virus type 2 [5]): 5.8 µM
- selectivity ratio [6]: 95
